Here are results for 17 compounds from ChEMBL document CHEMBL4732218, “Synthesis and biological evaluation of benzhydryl-based antiplasmodial agents possessing Plasmodium falciparum chloroquine resistance transporter (PfCRT) inhibitory activity” (Eur J Med Chem, 2021).

Calls of active or inactive are those of the source. The rule behind the calls is not given here.

Series [1] has as its system Plasmodium berghei. The series is described as follows: Antimalarial activity against liver stage Plasmodium berghei PbmCherryhsp70 sporozoites infected in human HepG2 cells assessed as reduction in parasite size at 2 uM incubated for 24 hrs followed by removal of media and supplemented with fresh media and further incubated for 24 hrs […]. It is filed as functional, organism-based. In outline:
(§1)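 HepG2 cells (60000/well, seeded day before) infected 2 h with 20'000 PbmCherry_hsp70 sporozoites from An. stephensi salivary glands, then detached, pooled and treated from 2 hpi at graded concentrations with DMSO control. Medium changed 24 hpi; fixed 4% PFA at 48 hpi. Parasite number and size from mCherry signal by automated microscopy; 6 replicates; host growth checked by phase contrast; one-way ANOVA with Dunnett.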

For series [2], the system named is Plasmodium falciparum. The series is described as follows: Antimalarial activity against Plasmodium falciparum D10 by parasite lactate dehydrogenase assay. It is filed as functional, organism-based.
The subject of series [3] is Plasmodium falciparum. The series is described as follows: Antimalarial activity against Plasmodium falciparum W2 by parasite lactate dehydrogenase assay. It is filed as functional, organism-based.
Series [4] concerns Plasmodium berghei. The series can be described thus: Antimalarial activity against liver stage Plasmodium berghei PbmCherryhsp70 sporozoites infected in human HepG2 cells assessed as reduction in parasite number at 8 uM incubated for 24 hrs followed by removal of media and supplemented with fresh media and further incubated for 24 hrs […] relative to control. It is filed as functional. The method in brief: as §1

For series [5], the target named is T1, Chloroquine resistance transporter (Plasmodium falciparum) (UniProt Q9N623).
T1 sequence (whole entry): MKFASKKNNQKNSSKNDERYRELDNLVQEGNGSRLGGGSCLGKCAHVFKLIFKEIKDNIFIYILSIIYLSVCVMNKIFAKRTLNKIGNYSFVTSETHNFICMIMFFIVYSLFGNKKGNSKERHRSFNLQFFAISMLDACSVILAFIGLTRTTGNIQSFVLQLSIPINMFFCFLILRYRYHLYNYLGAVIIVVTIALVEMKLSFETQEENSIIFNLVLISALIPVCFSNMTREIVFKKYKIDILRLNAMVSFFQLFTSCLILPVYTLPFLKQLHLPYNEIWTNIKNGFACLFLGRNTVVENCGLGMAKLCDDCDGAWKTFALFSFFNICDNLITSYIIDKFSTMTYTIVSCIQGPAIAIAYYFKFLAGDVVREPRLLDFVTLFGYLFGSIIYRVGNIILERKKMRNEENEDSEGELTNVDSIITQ
The series is described as follows: Inhibition of Plasmodium falciparum Dd2 CRT expressed in Xenopus laevis oocyte assessed as inhibition of [3H]-CQ transport at 100 uM incubated for 1.5 hrs by microbeta scintillation counting method. It is filed as cell-based. The method in brief:
(§2)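 Xenopus oocytes expressing PfCRT Dd2 and non-expressing oocytes, stored at 16–18 °C in OR2+ buffer (pH 7.8), assayed 3-4 days post-injection. [3H]CQ (0.25 µM) influx measured over 1.5 h at 27.5 °C in pH 5.5 medium (96 mM NaCl, 10 mM MES/Tris) with 15 µM unlabeled CQ, scintillation counting. PfCRT-mediated transport = uptake in expressing minus non-expressing oocytes.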

In series [6] the target is T2, Chloroquine resistance transporter (Plasmodium falciparum, UniProt Q9N623).
T2 sequence (Q9N623 whole entry): T1 sequence (whole entry)
The series is described as follows: Inhibition of Plasmodium falciparum Dd2 CRT expressed in Xenopus laevis oocyte assessed as inhibition of [3H]-CQ transport incubated for 1.5 hrs by microbeta scintillation counting method. It is filed as cell-based. In outline:
as §2

In series [7] the test system is Plasmodium berghei. The series is described as follows: Antimalarial activity against in Plasmodium berghei ANKA strain GFP-con infected in Balb/c mouse assessed as blocked of transmission activity to Anopheles stephensi by measuring reduction in […] in mosquito at 10 micromol/kg, ip treated first dose 3 days post infection and female mosquitos feed blood meal on day 4 after 1.5 hrs of dosing by direct exposure and measured on day 8 by fluorescence microscopic analysis (reference value: 357). Particulars: dose 10 µmol/kg; time 3 day. It is filed as functional. In outline:
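P. berghei ANKA GFP-con, i.p. 10^7 infected RBC into 8–10-week BALB/c mice; on day 3 mice with ~5% parasitemia and gametocytes randomised, 3 per group. Dosed i.p. 10 µmol/kg on afternoon of day 3 and again day 4, 1.5 h before 1 h feed by ~150 female An. stephensi. Day 8: fluorescent midgut oocysts counted in 20–30 mosquitoes; triplicate cages; PBS control; two-tailed t-test.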

Series [8] can be described thus: Cytotoxicity against mouse NIH/3T3 cells assessed as reduction in cell viability incubated for 24 hrs by neutral red dye uptake assay. It is filed as cell-based, NIH3T3. In outline: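 NIH3T3 cells, 5 × 10^4/well, cultured 24 h at 37 °C, 5% CO2, then exposed 24 h to compounds in DMSO at 8–160 µM; medium alone as negative control. Viability by Neutral Red uptake (3 h at 37 °C), dye extracted in acetic acid/ethanol, absorbance 540 nm. Three experiments, six replicates per concentration.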

`COc1cc(NC(C)CCCN)c2ncccc2c1` (centres undefined) [PRIMAQUINE]: in the series with Plasmodium berghei [1], the inhibition result is “Active”. In addition, the IC50 in the series on Plasmodium falciparum [2] stood at 5700 nM; with Plasmodium falciparum [3], 4400 nM. For the same compound, in the series on Plasmodium berghei [4], the inhibition at 8 µM came out at 50%.

Turning to `Clc1cccc(C(Nc2ccnc3cc(Cl)ccc23)c2ccc(CCN3CCCC3)cc2)c1` (centres undefined), in series [5], the inhibition result was “inactive”. Further, the IC50 is 23 nM in the series on Plasmodium falciparum [2] and 22 nM in the series on Plasmodium falciparum [3].

Turning to `OC(c1ccc(Cl)cc1)(c1ccc(CN2CCNCC2)cc1)c1ccnc2cc(Cl)ccc12` (centres undefined), the inhibition entry in series [5] is “inactive”. Further, the IC50 in the series with Plasmodium falciparum [2] and with Plasmodium falciparum [3] was 2000 nM throughout.

As for `Clc1ccc(C(Nc2ccnc3cc(Cl)ccc23)c2ccc(CN3CCCCC3)cc2)cc1` (centres undefined), the inhibition result in series [5] was “inactive”. Moreover, the half-inhibitory concentration (IC50) with Plasmodium falciparum [2] worked out at 65 nM; with Plasmodium falciparum [3], 69 nM.

As for `Clc1ccc(C(Nc2ccnc3cc(Cl)ccc23)c2ccc(CN3CCN(Cc4ccc(C(Nc5ccnc6cc(Cl)ccc56)c5cccc(Cl)c5)cc4)CC3)cc2)cc1` (centres undefined), in series [5], the inhibition entry was “Active”. Besides, the IC50 is 15600 nM in series [6], 595 nM in the series with Plasmodium falciparum [2] and 460 nM with Plasmodium falciparum [3].

As for `O=C(c1ccc(Cl)cc1)c1ccc(CN2CCNCC2)cc1`, in series [5], the inhibition is 22%. For the same compound, the half-inhibitory concentration (IC50) was greater than 15000 nM in the series with Plasmodium falciparum [2] and 8600 nM with Plasmodium falciparum [3].

With `COc1cc(NC(c2ccc(CN3CCCC3)cc2)c2cccc(Cl)c2)c2ncccc2c1` (centres undefined), the inhibition in series [5] turned out to be 65%. Besides, the IC50 in series [6] was found to be 55000 nM; in the series with Plasmodium falciparum [2] it was 4500 nM; in the series with Plasmodium falciparum [3] it was 3700 nM. Moreover, the Activity in the series with Plasmodium berghei [7] stood at 491. The CC50 at 24 h in series [8] was found to be 28000 nM.

Take `COc1cc(NC(c2ccc(CN3CCNCC3)cc2)c2cccc(Cl)c2)n2nc(C)nc2n1` (centres undefined): the inhibition in series [5] is 98%. Also, the 50% inhibitory concentration (IC50) turned out to be 12500 nM in series [6], 3700 nM with Plasmodium falciparum [2] and 920 nM in the series with Plasmodium falciparum [3]. In addition, the 50% cytotoxic concentration (CC50) at 24 h in series [8] was less than 3500 nM.

In the case of `Clc1cccc(C(Nc2ccnc3cc(Cl)ccc23)c2ccc(CN3CCCCC3)cc2)c1` (centres undefined), the inhibition entry in series [5] is “inactive”. Further, the IC50 with Plasmodium falciparum [2] came out at 84 nM; in the series with Plasmodium falciparum [3], 88 nM.

`OC(c1ccc(Cl)cc1)c1ccc(CCN2CCCC2)cc1` (centres undefined): the inhibition in series [5] worked out at 22%. Further, the IC50 in the series with Plasmodium falciparum [2] and in the series with Plasmodium falciparum [3] was greater than 15000 nM throughout.

`COc1cccc(C(Nc2ccnc3cc(Cl)ccc23)c2ccc(CN3CCNCC3)cc2)c1` (centres undefined): the inhibition entry in series [5] was “Active”. The IC50 came out at 40 nM in the series on Plasmodium falciparum [2] and 75 nM in the series on Plasmodium falciparum [3].

For `Clc1ccc(C(c2ccc(CN3CCNCC3)cc2)c2ccnc3cc(Cl)ccc23)cc1` (centres undefined), the inhibition result in series [5] is “inactive”. For the same compound, the IC50 was 3700 nM in the series on Plasmodium falciparum [2] and 2700 nM in the series on Plasmodium falciparum [3].

In the case of `Clc1ccc2c(NC(c3ccc(CN4CCNCC4)cc3)c3cccc(OCCOc4cccc(C(Nc5ccnc6cc(Cl)ccc56)c5ccc(CN6CCNCC6)cc5)c4)c3)ccnc2c1` (centres undefined), the inhibition entry in series [5] was “Active”.

Consider `Oc1cccc(C(Nc2ccnc3cc(Cl)ccc23)c2ccc(CN3CCNCC3)cc2)c1` (centres undefined), for which the inhibition entry in series [5] is “inactive”. For the same compound, the 50% inhibitory concentration (IC50) came out at 179 nM with Plasmodium falciparum [2] and 475 nM in the series on Plasmodium falciparum [3].

`COc1cc(NC(c2ccc(CN3CCNCC3)cc2)c2cccc(Cl)c2)c2ncccc2c1` (centres undefined): the inhibition in series [5] was 65%. Besides, the figures for the half-inhibitory concentration (IC50) (in series [6]; with Plasmodium falciparum [2]; with Plasmodium falciparum [3]) were 64000 nM, 2800 nM and 2300 nM, respectively. Besides, the Activity with Plasmodium berghei [7] was 454. For the same compound, in series [8], the CC50 at 24 h stood at 19000 nM.

Turning to `Clc1ccc(C(Nc2ccnc3cc(Cl)ccc23)c2ccc(CCN3CCCC3)cc2)cc1` (centres undefined), the inhibition result in series [5] was “inactive”. In addition, the 50% inhibitory concentration (IC50) with Plasmodium falciparum [2] worked out at 19 nM; in the series on Plasmodium falciparum [3], 27 nM.

As to `OC(c1ccc(Cl)cc1)c1ccc(CN2CCNCC2)cc1` (centres undefined), in series [5], the inhibition turned out to be 22%. Further, the IC50 in the series with Plasmodium falciparum [2] is greater than 15000 nM; in the series on Plasmodium falciparum [3], 11000 nM.

What is called inhibition is the percentage by which the read-out fell short of the control. A word on the IC50: it is the concentration that inhibits the measured activity by half. The CC50 is the concentration that lowers cell viability or growth by half.
